Experimental data taken from ChEMBL document CHEMBL3351758, “Inhibition of cancer-associated mutant isocitrate dehydrogenases: synthesis, structure-activity relationship, and selective antitumor activity” (J Med Chem, 2014).

Key:
[1] = molecular target: Isocitrate dehydrogenase [NADP] cytoplasmic (Homo sapiens, UniProt O75874, R132H); test: Inhibition of human IDH1 R132H mutant expressed in Escherichia coli BL21-CodonPlus assessed as reduction in NADPH consumption
[2] = molecular target: Isocitrate dehydrogenase [NADP] cytoplasmic (Homo sapiens, UniProt O75874); test: Inhibition of wild type human IDH1 expressed in Escherichia coli BL21-CodonPlus assessed as NADPH production
[3] = Inhibition of neurosphere formation of […] BXD4687 cells by CCK8 assay; format: functional, cell-based
Summary of the method: (§1)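 Neurosphere cultures grown serum-free at 37 °C, 5% CO2 (neurobasal medium, N2/B27, bFGF and EGF 50 ng/mL each, penicillin/streptomycin). BXD lines come from patient-tumour orthotopic xenografts; BT-142 carries endogenous IDH1 R132H and gets extra supplements (PDGF-AA, insulin, transferrin, others). 2000 cells/well were exposed to 0.002, 0.02, 0.2, 2 or 20 μM for up to 13 days. CCK-8 viability was read on days 4, 7, 10 and 13.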

[4] = Inhibition of cell proliferation of human WI38 cells by CCK8 assay; format: functional, cell-based; details: WI-38
[5] = Inhibition of neurosphere formation of […] BXD3752 cells by CCK8 assay; format: functional, cell-based; summary of the method: as §1
[6] = Cytotoxicity against human HT1080 cells up to 30 uM; format: cell-based; details: ht-1080
[7] = Inhibition of neurosphere formation of human BT142 cells by CCK8 assay; format: functional, cell-based; summary of the method: as §1
MDCK [8] = test: Efflux ratio, ratio of permeability from basolateral side over apical to basolateral side in MDCK cells expressing MDR1 at 10 uM incubated at 37 degC for 90 mins by LC/MS/MS method; format: ADME, cell-based, Canis lupus familiaris; details: dog, 1.5 h
Summary of the method: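 MDCK-MDR1 monolayers (passage 24–33, seeded at 60000 cells/cm² on Transwell filters) were used 3–4 days post-seeding if TEER stayed >1000 Ω·cm². After 30 min preincubation in HBSS/50 mM HEPES pH ≈7.4, compound was added to the donor side (10 μM initial, 0.1% DMSO) A→B or B→A, 37 °C, 90 min. LC-MS/MS SRM quantification; Papp = dQ/dt/(A·C0).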

MDCK [9] = test: Permeability from basolateral to apical side in MDCK cells expressing MDR1 at 10 uM incubated at 37 degC for 90 mins by LC/MS/MS method; format: ADME, cell-based, Canis lupus familiaris; details: dog, 1.5 h
Summary of the method: (§2)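 MDCK-MDR1 monolayers were used 3–4 days after seeding on 0.4 μm Transwell filters, only if TEER exceeded 1000 Ω·cm² before and after the run. They were preincubated 30 min in HBSS with 50 mM HEPES, pH ≈ 7.4. Donor got 10 μM compound (final, 0.1% DMSO), then 90 min at 37 °C. Both sides were sampled and quantified by LC-MS/MS SRM. Papp = dQ/dt/(A·C0).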

MDCK [10] = test: Permeability from apical to basolateral side in MDCK cells expressing MDR1 at 10 uM incubated at 37 degC for 90 mins by LC/MS/MS method; format: ADME, cell-based, Canis lupus familiaris; details: dog, 1.5 h; summary of the method: as §2
[11] = Selectivity index, ratio of EC50 for human BXD3752 cells to EC50 for human BT142 cells
[12] = Selectivity index, ratio of EC50 for human BXD4687 cells to EC50 for human BT142 cells
[13] = Inhibition of neurosphere formation of human BT142 cells at 20 uM by CCK8 assay; format: functional
Summary of the method: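 BT-142 glioma cells (endogenous IDH1 R132H) grown as neurospheres in serum-free neurobasal/N2/B27 medium with bFGF, EGF, PDGF-AA and other supplements. 2000 cells/well treated for up to 13 days. Viability by CCK-8 at days 4, 7, 10 and 13.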

[14] = Inhibition of neurosphere formation of human BT142 cells at 2 uM by CCK8 assay; format: functional; summary of the method: as §1

Sequence of Isocitrate dehydrogenase [NADP] cytoplasmic (Homo sapiens, UniProt O75874) (O75874 whole entry): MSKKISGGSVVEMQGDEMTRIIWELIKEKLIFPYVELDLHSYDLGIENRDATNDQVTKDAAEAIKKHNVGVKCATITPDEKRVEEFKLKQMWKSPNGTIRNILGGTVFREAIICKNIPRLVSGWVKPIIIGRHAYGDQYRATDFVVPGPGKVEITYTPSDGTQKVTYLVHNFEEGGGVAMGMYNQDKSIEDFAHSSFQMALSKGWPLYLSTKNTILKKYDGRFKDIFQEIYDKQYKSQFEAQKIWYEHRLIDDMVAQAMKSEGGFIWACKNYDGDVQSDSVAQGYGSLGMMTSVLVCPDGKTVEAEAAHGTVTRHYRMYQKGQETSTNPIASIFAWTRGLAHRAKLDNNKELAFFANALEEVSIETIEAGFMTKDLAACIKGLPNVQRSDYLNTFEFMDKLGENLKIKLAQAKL
Sequence of Isocitrate dehydrogenase [NADP] cytoplasmic (Homo sapiens, UniProt O75874, R132H) (O75874 2-414 R132H limits assumed): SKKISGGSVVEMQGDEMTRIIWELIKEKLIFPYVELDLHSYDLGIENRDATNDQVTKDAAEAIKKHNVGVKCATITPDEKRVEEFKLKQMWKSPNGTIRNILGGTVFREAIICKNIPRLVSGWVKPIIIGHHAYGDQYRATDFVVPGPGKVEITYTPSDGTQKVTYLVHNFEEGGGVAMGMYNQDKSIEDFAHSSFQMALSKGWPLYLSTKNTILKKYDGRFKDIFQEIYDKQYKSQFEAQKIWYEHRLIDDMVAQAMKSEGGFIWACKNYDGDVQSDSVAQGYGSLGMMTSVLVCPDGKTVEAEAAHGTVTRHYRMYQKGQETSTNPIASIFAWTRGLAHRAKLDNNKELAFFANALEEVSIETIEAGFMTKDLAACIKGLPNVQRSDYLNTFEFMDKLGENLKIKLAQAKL

O=C(NO)c1ccc(=O)n(O)c1
Ki [1]: > 50 µM

COc1ccc(Cc2cc(C)cc(=O)n2O)cc1
Ki [1]: 0.56 µM

Cc1cc(Cc2c(F)c(F)c(F)c(F)c2F)n(O)c(=O)c1
Ki [1]: 2.2 µM

O=c1cccc(CCc2ccccc2)n1O
Ki [1]: 10 µM

O=C(NO)c1cccc(=O)n1O
Ki [1]: 4.5 µM | Ki [2]: > 50 µM

COc1cc(Cc2ccccc2)n(O)c(=O)c1
Ki [1]: 5.5 µM

Cc1cc(Cc2ccc(-c3ccc(O)cc3)cc2)n(O)c(=O)c1
EC50 [3]: 16 µM | EC50 [4]: > 50 µM | EC50 [5]: 5.1 µM | Ki [1]: 0.25 µM | Activity [6]: Non-toxic | Ki [2]: 15.2 µM | EC50 [7]: 0.69 µM

Cc1cc(Cc2ccc(O)cc2)n(O)c(=O)c1
Activity [6]: Non-toxic

COc1cccc(Cc2cc(C)cc(=O)n2O)c1
EC50 [3]: 1.2 µM | EC50 [4]: > 50 µM | EC50 [5]: 2.5 µM | Ki [1]: 0.15 µM | Activity [6]: Non-toxic | Ki [2]: > 30 µM | Ratio (MDCK [8]): 1.7 | permeability (MDCK [9]): 8.88 ×10⁻⁶ cm/s | EC50 [7]: 0.63 µM | permeability (MDCK [10]): 5.39 ×10⁻⁶ cm/s

O=C(NCc1ccccc1)c1ccc(=O)n(O)c1
Ki [1]: > 50 µM

O=c1cc(O)cc(Cc2ccccc2)n1O
Ki [1]: 0.38 µM | Activity [6]: Non-toxic

O=c1ccc(-c2ccccc2)cn1O [1-HYDROXY-5-PHENYLPYRIDIN-2(1H)-ONE]
Ki [1]: 50 µM

Cc1cc(COc2ccccc2)n(O)c(=O)c1
Ki [1]: 0.87 µM

Cc1ccn(O)c(=O)c1Cc1cccc(O)c1
Ki [1]: 13.6 µM

Cc1cc(Cc2ccc(C(F)(F)F)cc2)n(O)c(=O)c1
Ki [1]: 3.2 µM

Cn1nnc2c(C(N)=O)ncn2c1=O [TEMOZOLOMIDE]
EC50 [3]: > 50 µM | EC50 [5]: > 50 µM | EC50 [7]: > 50 µM

COc1ccc(-c2ccc(Cc3cc(C)cc(=O)n3O)cc2)cc1
EC50 [3]: 7.6 µM | EC50 [4]: > 50 µM | EC50 [5]: 2.8 µM | Ki [1]: 0.34 µM | Activity [6]: Non-toxic | Ki [2]: 14 µM | EC50 [7]: 0.26 µM | Ratio EC50 [11]: >10 | Ratio EC50 [12]: >10

Cc1cc(Cc2cc3ccccc3s2)n(O)c(=O)c1
Ki [1]: 22.5 µM

Cc1cc(Cc2cccc(O)c2)n(O)c(=O)c1
EC50 [3]: 7.5 µM | EC50 [4]: > 50 µM | EC50 [5]: 6.2 µM | Ki [1]: 0.14 µM | Activity [6]: Non-toxic | Ki [2]: > 30 µM | EC50 [7]: 1.8 µM

Cc1cc(Cc2cccc(C(N)=O)c2)n(O)c(=O)c1
Ki [1]: 8.5 µM

Cc1cc(Cc2cccc(C#N)c2)n(O)c(=O)c1
Ki [1]: 1.6 µM

Cc1cc(Cc2cccc3cc(O)ccc23)n(O)c(=O)c1
Ki [1]: 27.5 µM

Cc1cc(Cc2cccc(-c3ccccc3)c2)n(O)c(=O)c1
Ki [1]: 0.6 µM

Cc1cc(Cc2cccc3ccccc23)n(O)c(=O)c1
Ki [1]: 0.95 µM

Cc1cc(Cc2ccccc2)n(N)c(=O)c1
Ki [1]: 3.8 µM

Cc1cc(Cc2ccc(Oc3ccccc3)cc2)n(O)c(=O)c1
Ki [1]: 0.75 µM

Cc1cc(C2CCCCC2)n(O)c(=O)c1 [CICLOPIROX]
Ki [1]: > 50 µM

Cc1cc(Cc2ccc(C#N)cc2)n(O)c(=O)c1
Ki [1]: 12.5 µM

O=c1ccc(CCc2ccccc2)cn1O
Ki [1]: > 50 µM

Cc1cc(Cc2cc(-c3ccccc3)cc(-c3ccccc3)c2)n(O)c(=O)c1
Ki [1]: 0.3 µM

Cc1cc(C)n(O)c(=O)c1 [METIPIROX]
Ki [1]: > 50 µM

O=c1cccc(Cc2ccccc2)n1O
Activity [6]: Non-toxic

Cc1cc(Cc2ccccc2)n(O)c(=O)c1
EC50 [3]: 6.8 µM | EC50 [5]: 5.9 µM | Activity [6]: Non-toxic | permeability (MDCK [9]): 6.34 ×10⁻⁶ cm/s | EC50 [7]: 0.37 µM | permeability (MDCK [10]): 5.45 ×10⁻⁶ cm/s

Cc1cc(Cc2cccc(C(=O)O)c2)n(O)c(=O)c1
Ki [1]: > 50 µM

Cc1cc(Cc2cccc(F)c2)n(O)c(=O)c1
Ki [1]: 2.2 µM

COc1cccc(-c2ccc(Cc3cc(C)cc(=O)n3O)cc2)c1
Ki [1]: 0.14 µM | Activity [6]: Non-toxic | Ki [2]: 13 µM

CC(C)c1cc(Cc2ccccc2)n(O)c(=O)c1
Activity [6]: Non-toxic

Cc1ccccc1C(C(=O)NC1CCCCC1)N(C(=O)Cn1ccnc1C)c1cccc(F)c1 (configuration not stated)
EC50 [3]: > 20 µM | EC50 [4]: > 50 µM | EC50 [5]: > 20 µM | inhibition at 20 µM [13]: 40% | Ratio (MDCK [8]): 72.6 | inhibition at 2 µM [14]: 40% | permeability (MDCK [9]): 10.4 ×10⁻⁶ cm/s | EC50 [7]: > 20 µM | permeability (MDCK [10]): 0.15 ×10⁻⁶ cm/s

O=C(Cc1ccccc1)Nc1ccc(=O)n(O)c1
Ki [1]: > 50 µM

O=c1ccc(CCCc2ccccc2)cn1O
Ki [1]: > 50 µM

Cc1cc(C)cc(Cc2cc(C)cc(=O)n2O)c1
Ki [1]: 3.1 µM

CC(=O)OCc1cc(Cc2ccccc2)n(O)c(=O)c1
Ki [1]: 4.5 µM

O=c1cccc(-c2ccccc2)n1O
Ki [1]: > 50 µM

COc1cccc(Cc2c(C)ccn(O)c2=O)c1
Ki [1]: 16.2 µM

COc1ccccc1Cc1cc(C)cc(=O)n1O
Ki [1]: 0.49 µM

Cc1cc(Cc2ccccc2O)n(O)c(=O)c1
Ki [1]: 0.65 µM

O=c1cc(CO)cc(Cc2ccccc2)n1O
Ki [1]: 5.6 µM

COc1ccc2c(Cc3cc(C)cc(=O)n3O)cccc2c1
Ki [1]: 40.5 µM

O=c1ccc(Oc2ccccc2)cn1O
Ki [1]: 46 µM

CC(c1ccccc1)c1cccc(=O)n1O (configuration not stated)
Ki [1]: > 50 µM

Cc1cc(Cc2ccsc2)n(O)c(=O)c1
Ki [1]: 0.95 µM

Cc1cc(Cc2ccc(-c3cccc(O)c3)cc2)n(O)c(=O)c1
Ki [1]: 0.27 µM

COC(=O)c1ccc(CCc2cccc(=O)n2O)cc1
Ki [1]: 27 µM

Cc1ccn(O)c(=O)c1Cc1ccccc1
Ki [1]: 9.5 µM
